Rows were chosen to be rich in hits. Some 0.99% of all compounds tested hit in one or more screens of this group.
TLR9-MyD88 block: inhibitors of human TLR9-MyD88 binding | Q9NR96+Q99836 | CHO BLA complementation TLR9-MyD88, CCF4 FRET ratio | inhibition, % at 4.98 µM | hit rate 0.21% among 340,000 | AID 504734;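 active = inhibition above the mean over all tested compounds plus 3 SD, cut at about 21% in these data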
NOD2 RIPK2 PPI: blocks binding of human NOD2 to RIPK2. AID 624267. inhibition, % at 4.98 µM. hit rate 0.38% among 360,000. O43353. CHO BLA complementation NOD2-RIPK2, CCF4 ratio; in the data active = inhibition above about 21%
Target sequence (O43353 whole entry, looked up): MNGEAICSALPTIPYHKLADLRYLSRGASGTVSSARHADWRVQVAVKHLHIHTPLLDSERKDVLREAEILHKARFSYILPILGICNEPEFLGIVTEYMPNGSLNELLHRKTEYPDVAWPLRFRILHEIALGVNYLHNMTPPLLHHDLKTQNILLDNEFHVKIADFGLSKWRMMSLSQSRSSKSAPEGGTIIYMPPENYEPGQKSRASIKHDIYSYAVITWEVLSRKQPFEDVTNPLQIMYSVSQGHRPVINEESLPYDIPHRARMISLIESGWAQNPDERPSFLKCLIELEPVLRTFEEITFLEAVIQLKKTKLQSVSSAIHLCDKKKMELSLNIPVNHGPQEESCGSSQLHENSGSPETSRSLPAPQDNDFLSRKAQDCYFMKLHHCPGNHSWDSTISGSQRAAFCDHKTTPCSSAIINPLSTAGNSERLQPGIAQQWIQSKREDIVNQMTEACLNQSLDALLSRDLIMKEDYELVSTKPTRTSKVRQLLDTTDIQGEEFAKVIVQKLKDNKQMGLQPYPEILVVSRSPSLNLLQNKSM
SKN-1 block: C. elegans SKN-1 inhibition | C. elegans VP596 Pgst-4::GFP/RFP ratio, acrylamide-induced, 24 h | inhibition, % at 21.8 µM | hit rate 0.49% among 360,000 | AID 624304;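 active = interference check ratio from 0.5 to 1.5 plus GFP to RFP signal ratio inhibition reaching or exceeding a fixed threshold, cut at about 30% in these data, passing the limit was not always enough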
MT1-MMP act inh: blocks activation of human MT1-MMP | HT1080 RFP-PRO-GFP cells, GFP/RFP ratio fluorescence, overnight; percent of plate control window, DMSO zero | hit rate 0.061% among 360,000 | P50281 | AID 651647 | GFP/RFP ratio change, % at 20 µM;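 active = GFP/RFP ratio change of at least 30% with cell ATP level not reduced by more than half and red fluorescence within 50% of control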
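Test system: HT1080 cells expressing an RFP-PRO-GFP fluorescent reporter construct / Compound dosing: single-point 20 µM compound, 1% DMSO / Schedule: cells overnight before dosing, compound overnight, 37 °C, 5% CO2 / Evaluation: GFP/RFP fluorescence ratio / Control set: DMSO and RFP-L50D-GFP cell wells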
TLR4 MyD88 comp: TLR4-MyD88 interaction inhibition in cells; AID 861; hit rate 0.18% among 200,000; inhibition, % at 8.4 µM; HeLa CL3-4 TLR4/MyD88 BLA complementation, FRET ratio; in the data active = inhibition above about 25%
TLR9-MyD88 conf: TLR9-MyD88 interaction inhibition, confirmation. shares compounds with TLR9-MyD88 block. CHO TLR9/MyD88 BLA complementation, CCF4 FRET ratio. inhibition, % at 4.98 µM. hit rate 51% among 680. AID 540250;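 active = mean inhibition across three repeats above about 21% taken from the earlier screen, limit read from the data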;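 note: blue over green emission ratio reports constitutive TLR9 MyD88 association via BLA complementation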
BLA counter: counter-screen for TLR9-MyD88 inhibitors: non-selective beta-lactamase inhibitors | shares compounds with TLR9-MyD88 block | CHO-BLA cells, CCF4 FRET ratio, BLA reporter | inhibition, % at 4.98 µM | hit rate 7% among 680 | AID 540251;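 active = mean inhibition above a 50% cutoff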;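 note: counterscreen of TLR9-MyD88 hits on CMV-driven BLA in CHO-K1 cells; higher means less blue over green ratio so more BLA blockade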
TLR9 CHO cytotox: counter-screen for TLR9-MyD88 inhibitors: cytotoxicity in CHO cells | shares compounds with TLR9-MyD88 block | luminescence | inhibition, % at 4.98 µM | hit rate 39% among 680; in the data active = inhibition above about 11%
Of the large screens only hits and unclear results are named; the others gave an inactive call (follow-up assays come after a bar, where shown).

CCNC(=S)N=Nc1c(O)[nH]c2ccc([N+](=O)[O-])cc12	none
COc1ccc(-c2oc3ccccc3c(=O)c2OC(C)=O)cc1	none
Cn1c(O)c(/C=N/NC(=O)c2cc3ccccc3cc2O)c2ccccc21	TLR9-MyD88 block 30.9 (no result: TLR4 MyD88 comp) | TLR9-MyD88 conf 22.6 | BLA counter inactive | TLR9 CHO cytotox 25.3
CC(C)N(CCC(=O)c1ccc2ccccc2c1)Cc1ccccc1	TLR9-MyD88 block 21.4 (no result: TLR4 MyD88 comp) | TLR9-MyD88 conf inactive | BLA counter inactive | TLR9 CHO cytotox 48.5
O=C1Cc2ccccc2C(=O)N1c1ccccc1	TLR9-MyD88 block 31.4 (no result: TLR4 MyD88 comp) | TLR9-MyD88 conf 42.5 | BLA counter inactive | TLR9 CHO cytotox inactive
O=C(Nc1ccccc1)c1cc2ccc3ccccc3c2s1	none (no result: TLR4 MyD88 comp)
CN(C)c1ccc(NC2=C(Cl)C(=O)c3ccccc3C2=O)cc1	TLR9-MyD88 block 25.3 | TLR9-MyD88 conf 22.5 | BLA counter inactive | TLR9 CHO cytotox 19.0
Cc1cc(NC(=O)c2ccccc2C)n(-c2cccc(F)c2)n1	none (no result: TLR4 MyD88 comp)
COc1ccc(C(=O)NCC(=O)N/N=C/C(C)=C/c2ccccc2)cc1OC	TLR9-MyD88 block 20.9 | TLR9-MyD88 conf inactive | BLA counter inactive | TLR9 CHO cytotox inactive
CC(=O)Oc1ccc(N2C(=O)c3cccc4c([N+](=O)[O-])ccc(c34)C2=O)cc1	TLR9-MyD88 block 22.8 (no result: TLR4 MyD88 comp) | TLR9-MyD88 conf 32.4 | BLA counter inactive | TLR9 CHO cytotox 85.3
NS(=O)(=O)c1ccc(N=Nc2c(O)ccc3ccccc23)cc1	none
CCN(C(=O)COC(=O)c1oc2ccc(OC)cc2c1C)C1CCCCC1	none (no result: TLR4 MyD88 comp)
C[C@H]1Cn2cnc(C(=O)NCc3ccc(CNC(=O)OC(C)(C)C)cc3)c2C(=O)N1	none (no result: TLR4 MyD88 comp)
NS(=O)(=O)c1ccc(NC(=O)COc2cccc3ccccc23)cc1	none (no result: TLR4 MyD88 comp)
COc1cc(NC(=O)Cn2ncc(Cl)c(Cl)c2=O)c(C)cc1[N+](=O)[O-]	TLR9-MyD88 block 21.0 | TLR9-MyD88 conf 23.4 | BLA counter inactive | TLR9 CHO cytotox 98.1
Cc1ccc(C)c2nc3sc(C(=O)N4CCOCC4)c(N)c3cc12	TLR9-MyD88 block 21.6 | TLR9-MyD88 conf inactive | BLA counter inactive | TLR9 CHO cytotox 25.8
COc1cc(OC)cc(-c2nc(-c3cccs3)no2)c1	none
C/C(=N/NS(=O)(=O)c1ccc(C)cc1)c1ccc(NC(=O)C(F)(F)F)cc1	TLR9-MyD88 block 21.5 | TLR9-MyD88 conf inactive | BLA counter inactive | TLR9 CHO cytotox inactive
O=C(C1=NN(c2ccccc2)C2C(=O)N(c3ccc(Cl)cc3)C(=O)C12)c1ccccc1 (stereo not drawn)	TLR9-MyD88 block 29.8 | TLR9-MyD88 conf 24.8 | BLA counter inactive | TLR9 CHO cytotox inactive
CSc1ccc(Cl)c(C(=O)Nc2ccc(Cl)cn2)c1	none
Cc1c(CC(=O)N2C[C@H]3C[C@@H](C2)c2cccc(=O)n2C3)c(=O)oc2cc3occ(C(C)(C)C)c3cc12	none (no result: TLR4 MyD88 comp)
Cc1ccc(S(=O)(=O)/N=C2/NC(=O)/C(=C/c3cc([N+](=O)[O-])ccc3O)S2)cc1	TLR9-MyD88 block 26.7 (no result: TLR4 MyD88 comp) | TLR9-MyD88 conf inactive | BLA counter inactive | TLR9 CHO cytotox inactive
CCCCN1CCN=C1Nc1ccccc1	none (no result: TLR4 MyD88 comp)
COc1cc(NC(=O)CN2C(=O)CN(C)C2=O)c(C)cc1[N+](=O)[O-]	none
COc1ccc(OC)c(S(=O)(=O)Nc2ccc3c(c2)OCCO3)c1	none (no result: TLR4 MyD88 comp)
COc1ccc(O)c(/C=N/NC(=S)Nc2cccnc2)c1	TLR9-MyD88 block 28.9 | TLR9-MyD88 conf inactive | BLA counter inactive | TLR9 CHO cytotox 16.7
COc1ccccc1C1C=C(c2ccc(C)cc2)Nc2nnnn21 (stereo not drawn)	TLR9-MyD88 block 22.4 | TLR9-MyD88 conf inactive | BLA counter inactive | TLR9 CHO cytotox inactive
CC1(Oc2cccc(C#N)c2)CCN(Cc2csc3ccccc23)C1 (stereo not drawn)	none (no result: TLR9-MyD88 block, TLR4 MyD88 comp)
COc1cccc(NC(=O)CN2C(=O)NC(C)(c3ccc(C)cc3)C2=O)c1 (stereo not drawn)	none (no result: TLR4 MyD88 comp)
CCC(=O)OCCNc1cc(Sc2nccn2C)c2nonc2c1[N+](=O)[O-]	TLR9-MyD88 block 23.6 | TLR9-MyD88 conf 69.4 | BLA counter inactive | TLR9 CHO cytotox 100.6
CC(=N/O)/C(C)=N\NC(=O)c1ccccn1	TLR9-MyD88 block 53.5 | TLR9-MyD88 conf inactive | BLA counter inactive | TLR9 CHO cytotox inactive
O=S(=O)(c1ccc(Cl)cc1)N1CCC(N2CCOCC2)CC1	none
Cc1ccc(S(=O)(=O)N(C)c2cc(S(=O)(=O)Nc3ccncc3)c(C)cc2C)cc1	TLR9-MyD88 block 28.7 | TLR9-MyD88 conf inactive | BLA counter inactive | TLR9 CHO cytotox inactive
O=C1Nc2ccccc2C1Cc1ccccc1 (stereo not drawn)	none (no result: TLR4 MyD88 comp)
Cc1ccc(Cn2nc(C)c(C(=O)NCC(c3cccs3)N3CCOCC3)c2Cl)cc1 (stereo not drawn)	none (no result: TLR4 MyD88 comp)
Cc1c(Cl)c([N+](=O)[O-])nn1CCCC(=O)Nc1sc2c(c1C#N)CCC2	TLR9-MyD88 block 23.3 | TLR9-MyD88 conf inactive | BLA counter inactive | TLR9 CHO cytotox inactive
COc1cccc(NC(=O)CN(C)C(=O)C(C)Sc2ccccc2)c1 (stereo not drawn)	none (no result: TLR4 MyD88 comp)
COC(=O)c1cn[nH]c1NC(=S)Nc1ccc(Cl)c(Cl)c1	TLR9-MyD88 block 21.9 | TLR9-MyD88 conf inactive | BLA counter inactive | TLR9 CHO cytotox inactive
Clc1ccc(/C=N/NC2=Nc3cccc4cccc2c34)cc1	TLR9-MyD88 block 29.3 | TLR9-MyD88 conf inactive | BLA counter inactive | TLR9 CHO cytotox inactive
CCc1ccc(/C(C)=N/NC(=O)c2ccccn2)cc1	none
CCCCS(=O)(=O)/C=C\C=C/S(=O)(=O)CCCC	TLR9-MyD88 block 33.6, NOD2 RIPK2 PPI 91.3 | TLR9-MyD88 conf 36.7 | BLA counter inactive | TLR9 CHO cytotox 100.0
CC1=C(SCc2ccccc2)C(=O)c2ccccc2C1=O	none (no result: TLR4 MyD88 comp)
Cc1ccsc1C(=O)OCC(=O)NC1CCCCC1	TLR9-MyD88 block 21.4 (no result: TLR4 MyD88 comp) | TLR9-MyD88 conf inactive | BLA counter inactive | TLR9 CHO cytotox inactive
Cn1ncc(Cl)c1C(=O)N1CCN(c2ccc(F)cc2)CC1	none (no result: TLR4 MyD88 comp)
Cc1cccc2cc3c(N)c(C(=O)N4CCc5ccccc54)sc3nc12	TLR9-MyD88 block 21.6 | TLR9-MyD88 conf inactive | BLA counter inactive | TLR9 CHO cytotox 18.4
Cc1ccc(OCC(=O)O/N=C(\N)c2cccnc2)cc1	none

Bioassay records as filed in PubChem BioAssay.
